Measured values as given in publication PMC2856757 (Journal of structural biology, 2010).

Tests used:
Assay type in all cases: physicochemical
[1] = Circular dichroism spectra; conditions: 5°C; for [θ]222 Benign (mean residue ellipticity at 222 nm): CD, peptide 211μm to 265μm (0.2 mg/ml), 1 mm cell, average of 6 scans; for [θ]222 Benign (mean residue ellipticity at 222 nm) / [θ]222/[θ]208 Benign: benign buffer (100mM KCl, 50mM PO4, pH 7); for [θ]222/[θ]208 50% TFE / [θ]222/[θ]208 Benign: ratio of mean residue ellipticity at 222 nm and 208 nm; for [θ]222/[θ]208 50% TFE: 50/50 benign buffer/TFE (v/v)
Outline: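 Disulfide-bridged peptides (N-acetylated, C-amidated, N-terminal Cys-Gly-Gly, air-oxidised overnight at 4°C in 100mM ammonium bicarbonate pH 8.3). Stocks of 2mg/mL in benign buffer are diluted to 0.2 mg/ml in benign buffer or buffer with 50% TFE. Concentration is by amino acid analysis. Scans run 190–255 nm in 0.5 nm steps at 50 nm per minute. Ellipticity is converted to molar ellipticity using mean residue weight, path length and concentration.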

[2] = Thermal denaturation by circular dichroism spectroscopy at 222 nm; conditions: CD at 222 nm, benign buffer (100mM KCl, 50mM PO4, pH 7), 5°C to 90°C in 0.5°C increments, 60°C/hour, from plot of fraction folded versus temperature
Outline: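 Disulfide-bridged two-stranded peptides (air-oxidised overnight at 4°C in 100mM ammonium bicarbonate, pH 8.3) diluted to 0.2 mg/ml in 100mM KCl, 50mM PO4, pH 7 (1 mm cell). Concentration by amino acid analysis. Ellipticity at 222 nm scanned 5°C to 90°C, 0.5°C steps, 60°C/hour. Fraction folded from observed, fully folded and fully unfolded ellipticities. Tm is the 50%-unfolded temperature; ΔTm is taken versus native peptide.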

[3] = RP-HPLC temperature profiling of peptide self-association; conditions: Gemini C18, 100mM NaClO4, 10mM NH4H2PO4, pH 7, 2%B per minute, 5°C - 80°C in 3°C increments, peptide 1.7mg/ml, retention times normalized to 5°C minus random coil control peptide
Outline: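 Gradient is 0-100%B over 50 minutes; eluent B is 50/50 H2O/CH3CN with the same salts. Retention time at each temperature minus that at 5°C gives the normalised value. Association parameter = peptide normalised value minus control normalised value; the maximum is reported.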

[4] = listed as R101A/L110A/K112A/K118A

TM2: TM85-119 analog with K118A substitution (VASLNRRIQLVEEELDRAQERLATALQKLEEAEAA; not fully specified; Cys-Gly-Gly linker; UniProt P09493 85-119, looked up, variant K118A)
[θ]222 Benign (mean residue ellipticity at 222 nm) [1]: -30,548 deg cm^2 dmol^-1 | [θ]222/[θ]208 50% TFE [1]: 0.97 deg cm^2 dmol^-1 | [θ]222/[θ]208 Benign [1]: 1.08 deg cm^2 dmol^-1 | Tm (temperature at which 50% of the peptide is unfolded) [2]: 48.7 °C | PA,Max (maximum association parameter, self-association) [3]: 2.7

Native: native tropomyosin 85-119 coiled-coil sequence with N-terminal Cys-Gly-Gly linker, N-acetylated, C-amidated, disulfide-bridged (Ac-CGGVASLNRRIQLVEEELDRAQERLATALQKLEEAEKA-NH2; also: disulfide-bridged two-stranded dimer (linker Cys); UniProt P09493 85-119, looked up, fragment)
[θ]222 Benign (mean residue ellipticity at 222 nm) [1]: -36,213 deg cm^2 dmol^-1 | [θ]222/[θ]208 50% TFE [1]: 0.96 deg cm^2 dmol^-1 | [θ]222/[θ]208 Benign [1]: 1.08 deg cm^2 dmol^-1 | [θ]222/[θ]208 Benign ([1]; listed as native peptide): greater than 1 deg cm^2 dmol^-1 | Tm (temperature at which 50% of the peptide is unfolded) [2]: 52.9 °C | PA,Max (maximum association parameter, self-association) [3]: 3.4

TM4: TM85-119 analog with R101A substitution (VASLNRRIQLVEEELDAAQERLATALQKLEEAEKA; not fully specified; Cys-Gly-Gly linker; UniProt P09493 85-119, looked up, variant R101A)
[θ]222 Benign (mean residue ellipticity at 222 nm) [1]: -34,390 deg cm^2 dmol^-1 | [θ]222/[θ]208 50% TFE [1]: 0.96 deg cm^2 dmol^-1 | [θ]222/[θ]208 Benign [1]: 1.08 deg cm^2 dmol^-1 | Tm (temperature at which 50% of the peptide is unfolded) [2]: 46.0 °C | PA,Max (maximum association parameter, self-association) [3]: 1.8

TM7: TM85-119 analog with R101A/L110A/K112A/K118A substitutions (VASLNRRIQLVEEELDAAQERLATAAQALEEAEAA; not fully specified; Cys-Gly-Gly linker; UniProt P09493 85-119, looked up, variant R101A L110A K112A K118A)
[θ]222 Benign (mean residue ellipticity at 222 nm) [1]: -9,578 deg cm^2 dmol^-1 | [θ]222/[θ]208 50% TFE [1]: 0.97 deg cm^2 dmol^-1 | [θ]222/[θ]208 Benign [1]: 0.86 deg cm^2 dmol^-1 | Tm (temperature at which 50% of the peptide is unfolded) [2]: <5 °C | Tm (temperature at which 50% of the peptide is unfolded) [2, 4]: less than 5 °C | PA,Max (maximum association parameter, self-association) [3]: 0 | PA,Max (maximum association parameter, self-association) [3, 4]: zero

TM3: TM85-119 analog with K112A/K118A substitutions (VASLNRRIQLVEEELDRAQERLATALQALEEAEAA; not fully specified; Cys-Gly-Gly linker; UniProt P09493 85-119, looked up, variant K112A K118A)
[θ]222 Benign (mean residue ellipticity at 222 nm) [1]: -29,457 deg cm^2 dmol^-1 | [θ]222/[θ]208 50% TFE [1]: 0.97 deg cm^2 dmol^-1 | [θ]222/[θ]208 Benign [1]: 1.08 deg cm^2 dmol^-1 | Tm (temperature at which 50% of the peptide is unfolded) [2]: 45.3 °C | PA,Max (maximum association parameter, self-association) [3]: 2.4
